Laboratory results published in ChEMBL document CHEMBL1255276, “Reliability of the WIDERYST susceptibility testing system for detection of in vitro antifungal resistance in yeasts” (2008).
In brackets after ≈: the same amount, converted by molar mass.

Tests used:
Format in all cases: functional
[1] = test system: Candida parapsilosis; test: Antifungal activity against Candida parapsilosis ATCC 22019 by AFST-EUCAST method; settings: Lodderomyces parapsilosis
Method in brief: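 Microdilution per AFST-EUCAST 7.1, with the strain run as a quality control in each set. RPMI 1640 plus 2% glucose, inoculum 10^5 CFU/ml, flat-bottomed plates. Read spectrophotometrically at 24 and 48 h. MIC endpoint is the lowest concentration giving ≥90% growth reduction versus the drug-free control for AMB, and 50% OD reduction for 5FC and azoles.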

[2] = test system: Candida parapsilosis; test: Antifungal activity against Candida parapsilosis ATCC 22019 by WIDERYST method; settings: Lodderomyces parapsilosis
Method in brief: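 Commercial 96-well panels with lyophilized drugs, the strain serving as a quality control. Ranges: FLC and 5FC 128–0.06 µg/ml; AMB, ITC, VRC and KTC 8–0.004 µg/ml. Inoculum 1 x 10^5 to 5 x 10^5 CFU/ml, 35°C, 24 h, no CO2, plus 24 h if no growth. Video-image read; MIC is 90% (AMB) or 50% (others) growth reduction versus the positive control.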

[3] = test system: Pichia kudriavzevii; test: Antifungal activity against Candida krusei ATCC 6258 by AFST-EUCAST method
Method in brief: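 AFST-EUCAST microdilution standard for fermentative yeasts (document 7.1). The medium was RPMI 1640 with 2% glucose in flat-bottomed plates, and the inoculum was 10^5 CFU/ml. Endpoints were read spectrophotometrically at 24 and 48 h. The MIC was the lowest concentration giving ≥90% growth reduction versus the drug-free control for AMB, or a 50% OD reduction for 5FC and azoles. Run as a quality-control strain in each set.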

[4] = test system: Pichia kudriavzevii; test: Antifungal activity against Candida krusei ATCC 6258 by WIDERYST method
[5] = test system: Candida parapsilosis; test: Antifungal activity against Candida parapsilosis ATCC 22019 by CLSI M27-A2 microdilution method; settings: Lodderomyces parapsilosis
[6] = test system: Pichia kudriavzevii; test: Antifungal activity against Candida krusei ATCC 6258 by CLSI M27-A2 microdilution method

SMILES: C[C@@H]1[C@H](O)[C@@H](C)/C=C/C=C/C=C/C=C/C=C/C=C/C=C/[C@H](O[C@@H]2O[C@H](C)[C@@H](O)[C@H](N)[C@@H]2O)C[C@@H]2O[C@](O)(C[C@@H](O)C[C@@H](O)[C@H](O)CC[C@@H](O)C[C@@H](O)CC(=O)O[C@H]1C)C[C@H](O)[C@H]2C(=O)O [AMPHOTERICIN B]
- MIC [1]: 0.12 µg/mL (≈ 0.13 µM)
- MIC [2]: 0.06 µg/mL (≈ 0.0649 µM)
- MIC [3]: 0.12 µg/mL (≈ 0.13 µM)
- MIC [4]: 0.12 µg/mL (≈ 0.13 µM)
- MIC [5]: 0.25 µg/mL (≈ 0.271 µM)
- MIC [6]: 0.5 µg/mL (≈ 0.541 µM)

SMILES: OC(Cn1cncn1)(Cn1cncn1)c1ccc(F)cc1F [FLUCONAZOLE]
- MIC [1]: 1 µg/mL (≈ 3.27 µM)
- MIC [2]: 0.5 µg/mL (≈ 1.63 µM)
- MIC [3]: 8 µg/mL (≈ 26.1 µM)
- MIC [4]: 8 µg/mL (≈ 26.1 µM)
- MIC [5]: 1 µg/mL (≈ 3.27 µM)
- MIC [6]: 16 µg/mL (≈ 52.2 µM)

SMILES: Nc1nc(=O)[nH]cc1F [FLUCYTOSINE]
- MIC [1]: 0.12 µg/mL (≈ 0.93 µM)
- MIC [2]: 0.06 µg/mL (≈ 0.465 µM)
- MIC [3]: 1 µg/mL (≈ 7.75 µM)
- MIC [4]: 2 µg/mL (≈ 15.5 µM)
- MIC [5]: 0.12 µg/mL (≈ 0.93 µM)
- MIC [6]: 4 µg/mL (≈ 31 µM)

SMILES: CCC(C)n1ncn(-c2ccc(N3CCN(c4ccc(OCC5COC(Cn6cncn6)(c6ccc(Cl)cc6Cl)O5)cc4)CC3)cc2)c1=O (stereo unspecified) [ITRACONAZOLE]
- MIC [1]: 0.03 µg/mL (≈ 0.0425 µM)
- MIC [2]: 0.03 µg/mL (≈ 0.0425 µM)
- MIC [3]: 0.06 µg/mL (≈ 0.085 µM)
- MIC [4]: 0.06 µg/mL (≈ 0.085 µM)
- MIC [5]: 0.12 µg/mL (≈ 0.17 µM)
- MIC [6]: 0.12 µg/mL (≈ 0.17 µM)

SMILES: CC(=O)N1CCN(c2ccc(OCC3COC(Cn4ccnc4)(c4ccc(Cl)cc4Cl)O3)cc2)CC1 (stereo unspecified) [KETOCONAZOLE]
- MIC [1]: 0.01 µg/mL (≈ 0.0188 µM)
- MIC [2]: 0.01 µg/mL (≈ 0.0188 µM)
- MIC [3]: 0.06 µg/mL (≈ 0.113 µM)
- MIC [4]: 0.12 µg/mL (≈ 0.226 µM)
- MIC [5]: 0.03 µg/mL (≈ 0.0565 µM)
- MIC [6]: 0.12 µg/mL (≈ 0.226 µM)

SMILES: C[C@@H](c1ncncc1F)[C@](O)(Cn1cncn1)c1ccc(F)cc1F [VORICONAZOLE]
- MIC [1]: 0.03 µg/mL (≈ 0.0859 µM)
- MIC [2]: 0.01 µg/mL (≈ 0.0286 µM)
- MIC [3]: 0.06 µg/mL (≈ 0.172 µM)
- MIC [4]: 0.06 µg/mL (≈ 0.172 µM)
- MIC [5]: 0.03 µg/mL (≈ 0.0859 µM)
- MIC [6]: 0.06 µg/mL (≈ 0.172 µM)
